ChEMBL document CHEMBL5154683, “A 5-FU Precursor Designed to Evade Anabolic and Catabolic Drug Pathways and Activated by Pd Chemistry In Vitro and In Vivo” (J Med Chem, 2022)

What was measured:
[1] = Prodrug conversion in PBS buffer assessed as 5-Fluorouracil formation by measuring retention time at 100 uM in presence of Pd-resin measured upto 1 hr by UPLC analysis; format: ADME
Summary of the method: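 Prodrug (100 μM in PBS, pH 7.4) shaken at 1200 rpm, 37 °C with 1 mg/mL Pd resins (30 μm). Sampled at 10, 20, 40 min, 1, 3, 6, 24 and 48 h; analyzed by reverse-phase UPLC (C18, 60 °C, UV 254 nm), products identified by retention time against authentic standards.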

[2] = Stability in human hepatocytes assessed as parent compound remaining at 10 uM measured after 60 mins by UPLC analysis; format: ADME, cell-based, Hepatocyte; settings: read-out: Stability
Summary of the method: (§1)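 Cryopreserved male Sprague–Dawley rat or male human hepatocytes (0.5 × 10⁶ cells/mL) in Leibovitz buffer with 10 μM compound, 37 °C, shaken 700 rpm, 60 min. Samples at 0 and 60 min quenched 1:1 with ice-cold acetonitrile; supernatant analyzed by UPLC–QToF MS (positive ion). Hepatocyte-only and buffer-only negatives; verapamil and 7-hydroxycoumarin as viability controls.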

[3] = AUC (0 to infinity) in male Wistar Han rat at 10 mg/kg, po administered as single dose measured upto 24 hrs; format: ADME, organism-based; design: time < 24 hrs, dose 10 mg/kg, route po; settings: in vivo
Summary of the method: (§2)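 Male jugular-vein-cannulated Wistar Han rats, 263–319 g, single dose. IV: 1 mg/kg as 2 mL/kg of 0.5 mg/mL in 5% DMSO/95% HPCD (20% w/v), not fasted. PO: 10 mg/kg as 5 mL/kg of 2 mg/mL suspension in 5% DMSO/95% tween 80/HPCD vehicle, fasted overnight. Serial cannula blood sampling 0.083/0.25–24 h (n = 3/route); parent quantified by QToF against calibration curve.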

[4] = Tmax in male Wistar Han rat at 1000 mg/kg, po administered as single dose measured upto 24 hrs; format: ADME, organism-based; settings: in vivo
Summary of the method: (§3)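 Single oral dose 1000 mg/kg in male and female rats, dosing volume 10 mL/kg (n = 6); animals observed 14 days with clinical checks, functional/neurobehavioral tests and body weight, necropsy on d15; exposure parameters from the toxicokinetic arm of this study.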

[5] = Mean residence time in female Wistar Han rat at 1000 mg/kg, po administered as single dose measured upto 24 hrs; format: ADME, organism-based; settings: in vivo; summary of the method: as §3
[6] = Cmax in male Wistar Han rat at 1000 mg/kg, po administered as single dose measured upto 24 hrs; format: ADME, organism-based; design: time < 24 hrs, dose 1000 mg/kg, route po; settings: in vivo; summary of the method: as §3
[7] = Half life in male Wistar Han rat at 1 mg/kg, iv administered as single dose measured upto 24 hrs; format: ADME, organism-based; settings: in vivo; summary of the method: as §2
[8] = AUC (0 to t) in female Wistar Han rat at 1000 mg/kg, po administered as single dose measured upto 24 hrs; format: ADME, organism-based; design: dose 1000 mg/kg, time < 24 hrs, route po; settings: in vivo; summary of the method: as §3
[9] = Drug metabolism in BALB/c mouse bearing HCT-116 tumor assessed as release of 5-FU in plasma at 75 to 150 mg/kg, po administered for 7 days; format: ADME, organism-based; settings: in vivo, 168 h, dose 75-150 mg/kg, time 7 day
Summary of the method: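 Same HCT116-bearing BALB/c nude mice with intratumoral Pd resins and 7-day oral dosing at 75 or 150 mg/kg; blood collected by microsampling on day 7, 2 h after administration, plasma frozen at –20 °C for analysis.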

[10] = Metabolic stability in human hepatocytes assessed as half life at 1 uM by LC-MS/MS analysis; format: ADME, cell-based, Hepatocyte
Summary of the method: (§4)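 Suspended hepatocytes (0.5 × 10⁶ cells/mL) in Williams E medium with 2 mM L-glutamine and 25 mM HEPES at 37 °C, compound added with 0.25% v/v DMSO after preincubation; aliquots quenched into methanol with internal standard at time points, centrifuged, supernatant analyzed by LC-MS/MS; two control compounds included.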

[11] = Apparent permeability across apical to basolateral side in human Caco-2 cells assessed as drug recovery at 10 uM measured after 120 mins by LC-MS/MS analysis; format: ADME, cell-based; settings: read-out: Drug recovery
Summary of the method: (§5)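 Caco-2 cells (P40-60) seeded at 1 × 10⁵ cells/cm² on Transwells, used on day 20; rinsed and equilibrated 40 min in HBSS pH 7.4. Compound at 10 μM in HBSS, 1% v/v DMSO, added apically (A–B) or basolaterally (B–A); 120 min at 37 °C, 5% CO₂. Lucifer yellow monitored monolayer integrity; LC-MS/MS with eight-point calibration; recovery from C₀ and both compartments.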

[12] = Volume of distribution at steady state in male Wistar Han rat at 1 mg/kg, iv administered as single dose measured upto 24 hrs; format: ADME, organism-based; settings: in vivo, read-out: Vdss
Summary of the method: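 Male jugular-vein-cannulated Wistar Han rats (n = 3, 263–319 g, not fasted) given 1 mg/kg IV as 2 mL/kg of 0.5 mg/mL solution in 5% DMSO/95% HPCD (20% w/v). Serial blood via cannula from 0.083 to 24 h, mixed with heparinized water and stored at –20 °C. Parent quantified by QToF against a calibration curve.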

[13] = AUC (0 to infinity) in maleWistar Han rat at 1000 mg/kg, po administered as single dose measured upto 24 hrs; format: ADME, organism-based; design: time < 24 hrs, dose 1000 mg/kg, route po; settings: male, Wistar Han, in vivo; summary of the method: as §3
[14] = Mean residence time in male Wistar Han rat at 10 mg/kg, po administered as single dose measured upto 24 hrs; format: ADME, organism-based; settings: in vivo; summary of the method: as §2
[15] = Plasma protein binding in human assessed as compound recovery at 5 uM; format: ADME, cell-free; settings: read-out: Drug recovery
Summary of the method: (§6)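 Binding of compound at 5 μM measured in rat and human plasma, with compound recovery determined; n = 3.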

[16] = Stability in Sprague-Dawley rat hepatocytes assessed as parent compound remaining at 10 uM measured after 60 mins by UPLC analysis; format: ADME, cell-based, Hepatocyte; settings: read-out: Stability; summary of the method: as §1
[17] = Apparent permeability across apical to basolateral side in human Caco-2 cells at 10 uM measured after 120 mins by LC-MS/MS analysis; format: ADME, cell-based; summary of the method: as §5
[18] = AUC (0 to infinity) in male Wistar Han rat at 1 mg/kg, iv administered as single dose measured upto 24 hrs; format: ADME, organism-based; design: time < 24 hrs, dose 1 mg/kg, route iv; settings: in vivo; summary of the method: as §2
[19] = Metabolic stability in rat hepatocytes assessed as half life at 3 uM by LC-MS/MS analysis; format: ADME, cell-based, Hepatocyte; summary of the method: as §4
[20] = AUC (0 to t) in male Wistar Han rat at 1000 mg/kg, po administered as single dose measured upto 24 hrs; format: ADME, organism-based; design: dose 1000 mg/kg, time < 24 hrs, route po; settings: in vivo; summary of the method: as §3
[21] = Efflux ratio of apparent permeability across basolateral to apical side over apical to basolateral side in human Caco2 cells at 10 uM measured after 120 mins by LC-MS/MS analysis; format: ADME, cell-based; settings: Caco-2; summary of the method: as §5
[22] = Plasma protein binding in rat at 5 uM; format: ADME, cell-free; settings: read-out: PPB (converted); summary of the method: as §6
[23] = Mean residence time in male Wistar Han rat at 1000 mg/kg, po administered as single dose measured upto 24 hrs; format: ADME, organism-based; settings: in vivo; summary of the method: as §3
[24] = Toxicity in female Wistar Han rat assessed as abnormal morphological changes in organs at 1000 mg/kg, po administered as single dose measured after 15 days; format: organism-based; settings: in vivo, 360 h, time 15 day
Summary of the method: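 Single oral dose of 1000 mg/kg in 10 mL/kg to male and female rats (n = 6), then 14 days of observation. Mortality and morbidity checked twice daily, with clinical observations and functional/neurobehavioral tests. Body weight recorded d1, d2, d5, d8, d11 and d14. Gross necropsy on d15.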

[25] = Drug distribution in brain of BALB/c mouse xenografted with human HCT-116 cells at 75 to 150 mg/kg, po administered for 7 days; format: ADME, organism-based; settings: in vivo, 168 h, dose 75-150 mg/kg, time 7 day

C#CCOc1ncc(F)c(OCC#C)n1
Retention_time [1]: 0.78 min
remaining at 1 h, 10 µM [2]: > 99%
AUC(0-inf) [3]: 6.19 µg·h/mL
Tmax [4]: 1 h
MRT [5]: 13.4 h
Cmax [6]: 84.7 µg/mL
half-life [7]: 0.497 h
AUC(0-t) at 24 h [8]: 1210 µg·h/mL
Drug metabolism [9]: Metabolite_Detected
half-life at 1 µM [10]: 5.37 h
recovery at 2 h, 10 µM [11]: 79.2%
Vd [12]: 1.76 L/kg
AUC(0-inf) [13]: 2610 µg·h/mL
MRT [14]: 1.86 h
recovery at 5 µM [15]: 95.7%
remaining at 1 h, 10 µM [16]: 95%
Papp A→B at 2 h, 10 µM [17]: 281 nm/s
AUC(0-inf) [18]: 0.33 µg·h/mL
half-life at 3 µM [19]: 6.97 h
AUC(0-t) at 24 h [20]: 1590 µg·h/mL
efflux ratio at 2 h, 10 µM [21]: 1.38
fraction unbound at 5 µM [22]: 0.161
MRT [23]: 9.7 h
Activity [24]: Non-Toxic
Drug uptake [25]: Active
